Reference: article PMC10984326 (Chemistry & biodiversity, 2023)

Assays:
A375 cells [1] = assay: Flow cytometry analysis of cell cycle; format: cell-based, human; settings: for Cell cycle arrest: 5 x IC50; for Sub-G1 DNA content relative to control: 72 h, 5 x IC50 (7b 17.5 μM, 7c 21.5 μM), vs 0.2% DMSO
A375 cells [2] = assay: Wound-healing; format: cell-based, human; settings: for Inhibition of migration of A375 cells: after 20, 48 and 54 h, 7b 3.5 μM, 7c 4.3 μM
[3] = tested on: Human primary dermal fibroblasts; assay: MTT cell viability assay, non-cancerous fibroblasts; format: cell-based; settings: IC50 of cancer cells compared with IC50 of human fibroblasts
How it was run: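 Primary dermal fibroblasts were grown in fibroblast basal medium with low-serum growth supplement at 37°C, 5% CO2. Cells were seeded at 2×10^3/well, and after 24 h were exposed for 72 h to test compound (DMSO solution, up to 10 μM) or 0.1% DMSO. MTT was added for 4 h and the formazan dissolved in DMSO, with absorbance at 540 nm. IC50 came from non-linear regression, and SI from comparing A375 and 35404 IC50s with fibroblast IC50.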

35404 cells = assay: MTT cell viability assay, patient-derived melanoma metastasized to brain; format: cell-based, human; settings: read-out: Antiproliferative activity (IC50, μM) 35404 cells, 72 h treatment, up to 10 μM, mean±SD (n=4), IN = inactive

Row | Structure (SMILES) | Cell cycle arrest (A375 cells [1]; 24 h) | DNA fragmentation (sub-G1 DNA) (A375 cells [1]; 24 h, 5 x IC50 (17.5 μM)) | Cell cycle arrest (A375 cells [1]; 48 h and 72 h) | Sub-G1 DNA content relative to control (A375 cells [1]) | Wound surface area (A375 cells [2]; 4 h of treatment, 3.5 μM (IC50), 0 h = 100%, control 76%) | Inhibition of migration of A375 cells (A375 cells [2]) | SI (selectivity index) [3] | IC50 (35404 cells)
1 | Cc1cc(C(=O)/C(=C\c2cccc(F)c2)c2cccc(F)c2)c(C(=O)N2CCCCC2)c(=O)[nH]1 [Compound 7b, (Z)-4-(2,3-bis(3-fluorophenyl)acryloyl)-6-methyl-3-(piperidine-1-carbonyl)pyridin-2(1H)-one] | transient G2 and/or M phase arrest | Statistically significant DNA fragmentation | substantial G1 arrest | statistically significant increases | 93% | statistically significant inhibition of migration |  | 
2 | COc1ccc(/C=C(\C(=O)c2cc(C)[nH]c(=O)c2C(=O)N2CCCCC2)c2ccc(OC)c(C)c2)cc1C [Compound 7c, (Z)-4-(2,3-bis(4-methoxy-3-methylphenyl)acryloyl)-6-methyl-3-(piperidine-1-carbonyl)pyridin-2(1H)-one] |  |  | substantial G1 arrest | statistically significant increases |  | statistically significant inhibition of migration | >2 | 
3 | Cc1cc(C(=O)/C(=C\c2ccc(C)c(Cl)c2)c2ccc(C)c(Cl)c2)c(C(=O)N2CCCCC2)c(=O)[nH]1 [Compound 7g, (Z)-4-(2,3-bis(3-chloro-4-methylphenyl)acryloyl)-6-methyl-3-(piperidine-1-carbonyl)pyridin-2(1H)-one] |  |  |  |  |  |  | >20 | 0.4 ± 0.2 µM
